Drawing on ChEMBL document CHEMBL1212930, “The hoiamides, structurally intriguing neurotoxic lipopeptides from Papua New Guinea marine cyanobacteria” (J Nat Prod, 2010), this text covers IC50 and EC50 for five compounds.

A short description of assay [1]: Inhibition of calcium channel in mouse neocortical neurons assessed as inhibition of intracellular calcium oscilations. It counts as cell-based. The essentials: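 Primary neocortical neurons from embryonic day 16 Swiss-Webster mice, used at 12–13 DIV. Loaded 1 h with 4 μM fluo-3 plus 0.04% pluronic F-127 in Locke's buffer (pH 7.4), washed four times. Excitation 485 nm, emission 535 nm, read every 1.5 s; 60 s baseline, then compound added as a 4× solution. IC50 given with 95% CI.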
(In general: A change in cytosolic calcium serves as a functional read-out for many receptors and channels.)

The next assay concerns NCI-H460. The experiment in a line: Cytotoxicity against human H460 cells. It counts as functional, cell-based.
Assay [2] is described as follows: Cytotoxicity against mouse Neuro2a cells. It counts as functional, cell-based, N2a.
Assay [3] is described as follows: Activation of voltage-gated sodium channel in mouse neocortical neuron assessed as intracellular sodium influx.
Assay [4] is described as follows: Activation of voltage-gated sodium channel in mouse Neuro-2a cells assessed as intracellular sodium influx. Particulars: N2a; call rule not given here.
The mark [5] stands for this setting: Homo sapiens, NCI-H460, read-out: IC50.

The term IC50 denotes the concentration that inhibits the measured activity by half. One may read the EC50 as the concentration needed to bring the measured effect to its halfway point. Regarding `CCC[C@@H](C)[C@H](O)[C@H](C)[C@@H](O)[C@@H](C)[C@H](Cc1nc(C2=N[C@@](C)(C3=N[C@@](C)(C(=O)N[C@H]([C@@H](O)[C@@H](C)C(=O)OCC)[C@@H](C)CC)CS3)CS2)cs1)OC` [HOIAMIDE C], the IC50 result (in assay [1]; in the assay with NCI-H460 (nci-h460); in assay [2] (n2a)) was “Not Active” throughout. Moreover, the EC50 result in assay [3] was “Not Active”.
Take `CCC[C@@H](C)[C@H](O)[C@H](C)[C@H]1OC(=O)[C@H]([C@@H](C)O)NC(=O)[C@H]([C@@H](C)CC)OC(=O)[C@H](C)[C@H](O)[C@H]([C@@H](C)CC)NC(=O)[C@@]2(C)CSC(=N2)[C@@]2(C)CSC(=N2)c2csc(n2)C[C@H](OC)[C@@H]1C` [HOIAMIDE B]: the IC50 is 0.0798 µM in assay [1] (Mus musculus, read-out: IC50); 8.3 µM in the assay with NCI-H460 (setting [5]); “Not Active” in assay [2] (n2a). Moreover, the EC50 in assay [3] (Mus musculus, read-out: EC50) was found to be 3.9 µM.
Turning to `CCC[C@@H](C)[C@H](OC(=O)c1ccc(Br)cc1)[C@H](C)[C@H]1OC(=O)[C@H]([C@@H](C)O)NC(=O)[C@H](C(C)C)OC(=O)[C@H](C)[C@H](O)[C@H]([C@@H](C)CC)NC(=O)[C@@]2(C)CSC(=N2)[C@@]2(C)CSC(=N2)c2csc(n2)C[C@H](OC)[C@@H]1C`, the IC50 in assay [1] (Mus musculus, read-out: IC50) is 0.0873 µM; in the assay with NCI-H460 (nci-h460) it was “Not Active”; in assay [4], 3.4 µM. In addition, in assay [3] (Mus musculus, read-out: EC50), the EC50 came to 9.3 µM.
Turning to `CCC[C@@H](C)[C@H](OC(C)=O)[C@H](C)[C@H]1OC(=O)[C@H]([C@@H](C)OC(C)=O)NC(=O)[C@H](C(C)C)OC(=O)[C@H](C)[C@H](OC(C)=O)[C@H]([C@@H](C)CC)NC(=O)[C@@]2(C)CSC(=N2)[C@@]2(C)CSC(=N2)c2csc(n2)C[C@H](OC)[C@@H]1C`, the IC50 entry (in assay [1]; in the assay on NCI-H460 (nci-h460); in assay [2] (n2a)) was “Not Active” throughout. For the same compound, the EC50 result in assay [3] is “Not Active”.
Regarding `CCC[C@@H](C)[C@H](O)[C@H](C)[C@H]1OC(=O)[C@H]([C@@H](C)O)NC(=O)[C@H](C(C)C)OC(=O)[C@H](C)[C@H](O)[C@H]([C@@H](C)CC)NC(=O)[C@@]2(C)CSC(=N2)[C@@]2(C)CSC(=N2)c2csc(n2)C[C@H](OC)[C@@H]1C` [HOIAMIDE A], the IC50 amounted to 0.0456 µM in assay [1] (Mus musculus, read-out: IC50); 11.2 µM with NCI-H460 (setting [5]); 2.1 µM in assay [2] (Mus musculus, N2a, read-out: IC50). For the same compound, the EC50 in assay [3] (Mus musculus, read-out: EC50) stood at 1.7 µM.
